From PubChem
The full list was thinned out, with hits kept by preference.
Insulin prom act: activators of insulin promoter-driven GFP, primary screen, imaging, TRM-6 cells, eGFP reporter, cell count; plate-scaled: unstimulated 0, stimulated control 100; activation, % at 2 µM; 130,000 tested, 0.81% active;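 active = activation at 2 µM above a set limit, confirmed on inspection of the cell images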;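 also: share of cells whose green reporter signal exceeds an intensity cutoff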
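Test system: human fetal islet-derived TRM-6 cells with tamoxifen-inducible insulin promoter–eGFP reporter. Compound dosing: 2 µM final, single concentration. Incubation: tamoxifen pre-incubation 15 h overnight, then compound exposure 48 h at 37 °C. Signal: fixed-cell fluorescence microscopy, eGFP plus Hoechst.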
A number is an active result; . = inactive; + = active, no number; [ ] = dose if it differs, or a comment.

SMILES	Insulin prom act
C=CCn1c(-c2ccc(Cl)cc2)cnc1SC(C)C(=O)NC(N)=O (centres undefined)	357
CC(C)(C)C(=O)NC(=S)NNC(=O)C(c1ccccc1)c1ccccc1	.
C=CCn1c(CNC(=O)c2ccco2)nnc1SCC(=O)N1c2ccccc2Sc2ccccc21	103.3
O=C(CNC(=O)c1ccc(-c2ccccc2)cc1)OCc1c(F)cccc1Cl	.
CC(C)C(NC(=O)c1ccccc1F)C(=O)Nc1nccs1 (centres undefined)	.
CN(C)c1nc(SCc2ccc(Cl)cc2)nc2c1CCCC2	.
CCn1nc(C(=O)OC(C(=O)c2c[nH]c3ccccc23)c2ccccc2)c2ccccc2c1=O (centres undefined)	.
COc1ccc(C(=O)Nc2ccc(Cl)cc2C(=O)N2CCCC(C)C2)cc1 (centres undefined)	.
CC(C)c1ccc(NC(=O)C(c2ccccc2)N2CC(=O)Nc3ccccc32)cc1 (centres undefined)	.
Cc1cc(C)n2nc(-c3ccc(F)cc3)nc2n1	.
CC1(C)COC(c2coc3ccccc3c2=O)OC1	.
CCCn1nnc(NC(=O)c2ccc(Br)cc2)n1	.
O=C(O)CCC1=C2c3ccccc3CCN2C(=O)CC1	450
COc1cc(/C=N/NC(=O)c2cccc([N+](=O)[O-])c2)ccc1OCc1ccccc1	.
C/C(CCc1ccc2c(c1)OCO2)=N\N=C1\NC(=O)CC(C(=O)Nc2ccc(Cl)cc2)S1 (centres undefined)	.
COC(=O)c1ccc(CNC(=O)COc2ccccc2Br)o1	.
OCc1cc(-c2ccc(Cl)c(Cl)c2)on1	.
c1ccc(Cn2nnnc2C(c2cccnc2)N2CCN(C3CCCCC3)CC2)cc1 (centres undefined)	.
Cc1ccc2c(c1)C(=O)C(=O)N2CC(=O)Nc1ccc(N2CCOCC2)cc1	.
Cc1ccc(Cc2nnc3n(-c4ccccc4)nc(C(=O)c4ccccc4)n3c2=O)cc1	.
COc1cccc(NC(=O)CCc2nc(-c3ccccc3F)no2)c1	.
Cc1cccc(NC(=O)CN2C(=O)N/C(=C/c3ccc(C)o3)C2=O)c1	.
COc1cccc2c1OC1(C)CC2/C(=C(\C)O)C(=O)N1 (centres undefined)	.
CCOc1ccc(NC(=O)C2CCCN(C(=O)NCc3ccccc3)C2)cc1 (centres undefined)	493
Cn1c(SCCOc2ccccc2Cl)nnc1-c1ccncc1	538
SMILES	Insulin prom act
CCN1C(=O)CC(N2CCN(c3cccc(OC)c3)CC2)C1=O (centres undefined)	.
O=C1NN(c2ccc(F)cc2)C(=O)/C1=C\C=C\c1ccco1	.
COc1ccc(S(=O)(=O)NCC(c2cccnc2)N2CCN(c3ccccc3OC)CC2)cc1C (centres undefined)	185.7
O=C1OC(N2CCN(C(=O)C3CCCO3)CC2)c2ccccc21 (centres undefined)	173
Cc1cccc(-c2nsc(SCC(=O)NCC3CCCO3)n2)c1 (centres undefined)	.
CCOC(=O)c1oc2cccc(OC(C)=O)c2c1C	.
CC(Cc1ccccc1)C(=O)N(C)Cc1cccnc1 (centres undefined)	.
Cc1cc(C)nc(NC(=O)CSc2nc3ccccc3o2)n1	.
O=C(O)C(NS(=O)(=O)c1ccc(F)cc1)c1ccccc1 (centres undefined)	.
Cc1nnc(NC(=O)CSc2ncn(-c3ccccc3)n2)s1	.
CCC(C)n1ncn(-c2ccc(N3CCN(c4ccc(OC)cc4)CC3)cc2)c1=O (centres undefined)	.
Cc1ccc(OCC(=O)N2c3ccccc3CC2C)c([N+](=O)[O-])n1 (centres undefined)	.
O=C(COC(=O)CCc1nc2ccccc2c(=O)[nH]1)NC(=O)NC1CCCC1	.
O=C(CCCOc1ccc(Cl)cc1)Nc1cccc(C(=O)O)c1	.
Cc1ccccc1N(CC(N)=O)S(C)(=O)=O	.
Cc1ccc2cc(CN(Cc3ccco3)C(=O)NCc3ccccc3)c(=O)[nH]c2c1C	160
COc1ccc(Cc2nnn(CC(=O)O)n2)cc1	.
CC(CS(=O)(=O)c1ccc2ccccc2c1)N1CCN(C2CCCCC2)CC1 (centres undefined)	.
CCOC(=O)c1c(C)cc(C)n2c1nc1ccccc12	.
CCSc1cc(N2CCOCC2)nc(-c2ccc(Cl)cc2)n1	.
O=C(COC(=O)C1CCCCC1)Nc1ccccc1OC(F)F	.
O=C(CCc1nc2ccccc2c(=O)[nH]1)OCC(=O)c1ccc(C2CCCCC2)cc1	.
COc1ccc(OC)c(C(=O)c2ccccc2)c1	.
O=S(=O)([N-]c1nc2ccccc2nc1-[n+]1ccc(-c2ccncc2)cc1)c1ccccc1	.
COc1cccc(C2c3[nH]c4ccccc4c3CCN2C(=O)Cn2cncn2)c1OC (centres undefined)	.
SMILES	Insulin prom act
CC(C)NS(=O)(=O)c1ccc2c(c1)NCC2	.
COc1ccc(N2CCN(CCNC(=O)C3CCN(S(=O)(=O)c4cccs4)CC3)CC2)cc1	.
Cc1ccc(S(=O)(=O)Oc2ccccc2/C=N/NC(N)=S)cc1	102.7
CN(C(=S)NC(=O)c1ccccc1Br)C1CCCCC1	223
CCOC(=O)c1ccc(NC(=S)N2CCSC2c2ccc(Br)cc2)cc1 (centres undefined)	.
NC(=O)[C@@H]1CCCCNc2c(I)cc([N+](=O)[O-])cc2C(=O)N[C@@H](CCC(=O)O)C(=O)N[C@@H](CO)C(=O)N1	.
CCN(CC)c1ccc(/C=C(/C#N)c2nc3ccc(C)cc3[nH]2)c(OC(C)C)c1	245
CC(C)(C)NC(=O)CSc1nncn1NCc1ccccc1	.
COc1cc(/C=C(\C#N)c2nc3ccccc3[nH]2)cc(Br)c1OCc1ccc(F)cc1	.
CCCN1C(=O)/C(=C\C=C2/Sc3ccccc3N2CC)SC1=S	388
COc1cc(NC(=O)CS(=O)(=O)c2ccccc2)cc(OC)c1OC	.
CCOC(=O)N1CCC(N(CCN(C)C)C(=S)Nc2cc(C)cc(C)c2)CC1	.
O=C(Nc1ccc(F)cc1)C1CCN(S(=O)(=O)c2cccs2)CC1	.
CC1(C)CC(=O)C2=C(C1)Nc1cc3c(cc1C2c1ccc(F)cc1)OCO3 (centres undefined)	100.0
Cc1cccc(-c2nnc(SCC(=O)Nc3ncccn3)n2C)c1	.
CCC(C)(C)NC(=O)C1CCN(S(=O)(=O)c2cccs2)CC1	+[fluoresces]
Cc1ccccc1C(=O)NC(=S)Nc1ccccc1N1CCCC1	.
COC(=O)c1ccccc1NC(=O)CSCC(=O)Nc1ccccc1	.
O=C(c1cc2sccc2n1Cc1ccccc1)N1CCc2ccccc21	.
Cn1c(=O)c(NCCc2ccccc2)c2c3c(cccc31)C(=O)c1ccccc1-2	170.3[may fluoresce]
CC(C)c1cc(NC(=O)CCl)on1	.
Cc1ccc(Cn2c(SCC(=O)NCC3CCCO3)nc3c2c(=O)n(C)c(=O)n3C)cc1 (centres undefined)	.
CC1SCC(=O)N(CC(=O)Nc2ccc3c(c2)OCCO3)C1=O (centres undefined)	.
COc1ccc(NC(=O)CSc2nnc(-c3ccncc3)n2C)cc1	.
N#Cc1ccsc1NC(=O)COc1ccc(-c2nnco2)cc1	.
SMILES	Insulin prom act
Cn1nnnc1SCC(=O)c1cccs1	.
COc1ccc(/C(=C/c2ccc(OC(F)F)c(OC)c2)C(=O)O)cc1OC	.
COc1ccc(OC)c(CN2CCCC(CO)C2)c1 (centres undefined)	.
Cc1cccc(C)c1NC(=O)C1(NC(=O)C2CCCN2C(=O)OC(C)(C)C)CCCCC1 (centres undefined)	171.4
Cc1ccc(-n2cc(CNCCc3ncc(C)[nH]3)c(-c3ccc(F)cc3)n2)cc1	.
CC(C)(C)c1ccc(-c2n[nH]c(=S)n2/N=C/c2ccncc2)cc1	.
Cc1ccc(/C=N/NC(=O)c2cc(C3CC3)nc3ccccc23)o1	.
CC(C)(C)NC(=O)/C(=C\c1ccccc1F)NC(=O)c1ccc([N+](=O)[O-])cc1	.
C/C(=N\n1cnnc1)c1ccccc1	.
O=C(CCc1nc2ccccc2[nH]c1=O)OCC(=O)c1cccc2ccccc12	83
